Laboratory results: article PMC8562596 (Biochemistry, 2016)
Where “and” joins values, the source holds several entries; their conditions need not be identical. Identical values can stand only once. Like-named read-outs stand apart in the source and are kept apart here. Marks after values point to notes of the source that are not given here. Non-standard residues stand in square brackets, D forms with d. Residues, ends and D or L forms follow the SMILES beside them. 2Nal = N[C@@H](Cc1ccc2ccccc2c1)C(=O)O

Legend:
HeLa cells [1] = assay: Apparent endosomal escape efficiency; type: cell-based; conditions: for Apparent Endosomal Escape (γ, %): γ=(MFI^NF/MFI^Rho) of CPP over that of CPP 1 ×100%, 5 μM, 2 h
Procedure, shortened: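 HeLa cells were seeded at 1.5 × 10^5 per well and grown overnight, then given 5 μM peptide for 2 h at 37 °C in medium. Separate peptide preparations were labelled with pH-sensitive naphthofluorescein or with rhodamine B through a miniPEG linker. Cells were DPBS-washed, trypsinised, pelleted and resuspended in DPBS for flow cytometry. NF used 633-nm excitation (APC channel) and Rho used 561-nm excitation (PE channel). γ is the NF/Rho mean-fluorescence ratio normalised to the reference peptide.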

[2] = Calcein release from LUVs; conditions: 20 μM peptide (Triton X-100 at 1%), over a 30-min period; Triton X-100 = 100%
Procedure, shortened: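 Large unilamellar vesicles with a lipid composition mimicking the late endosomal membrane were loaded with the small-molecule dye calcein. They were then exposed to the cyclic peptide, and release of calcein from the vesicles was followed.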

[3] = determined by fluorescence correlation spectroscopy; ref [42]; cited from earlier work
HeLa cells [4] = conditions: relative to CPP 1 (100%); ref [40]; cited from earlier work
HeLa cells [5] = conditions: Rho-labeled, relative to CPP 1 (100%), ref [40]; cited from earlier work
HeLa cells [6] = conditions: NF-labeled, relative to CPP 1 (100%), ref [40]; cited from earlier work
HeLa cells [7] = assay: Cytosolic entry of R9^NF in presence of unlabeled CPP, flow cytometry; type: cell-based; conditions: 5 μM unlabeled CPP
Procedure, shortened: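 HeLa cells seeded at 1.5 × 10^5 per well, grown overnight, then exposed to naphthofluorescein-labeled R9 with or without 5 μM unlabeled cyclic CPP for 2 h in culture medium. Cells were washed twice with DPBS, detached with 0.25% trypsin, pelleted at 250G for 5 min, washed, resuspended in DPBS and read by flow cytometry for cytosolic NF fluorescence.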

HeLa cells [8] = assay: Cellular uptake of FITC-labeled peptides, flow cytometry; type: cell-based; conditions: 9 vs cFΦR4, 11 vs 6, 12 vs 7, 5 μM, 2 h
Procedure, shortened: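 Peptides carried an extra lysine on the Gln side chain, FITC-labelled at that lysine. HeLa cells were seeded at 1.5 × 10^5 per well, grown overnight and given 5 μM peptide for 2 h in culture medium. Cells were DPBS-washed twice, trypsin-detached, pelleted at 250G for 5 min, washed and resuspended in DPBS. Flow cytometry used 488-nm excitation and the FITC channel.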

HeLa cells [9] = assay: Uptake of Rho-labeled CPPs under ATP depletion or at 4 °C, flow cytometry; type: cell-based
[10] = mouse, in vivo

N=C(N)NCCC[C@@H]1NC(=O)[C@H](CCCNC(=N)N)NC(=O)[C@H](CCCNC(=N)N)NC(=O)[C@H](Cc2ccc3ccccc3c2)NC(=O)[C@H](Cc2ccccc2)NC(=O)[C@H](CCC(N)=O)NC(=O)[C@H](CCCNC(=N)N)NC1=O [CPP 1, cyclo(FΦRRRRQ)] (cyclo(F[2Nal]RRRRQ))
Apparent Endosomal Escape (γ, %) (HeLa cells [1]): 100%

RRRRRRRRR [R9, nonaarginine]
Calcein dye release from LUVs [2]: 1% | Cytosolic Delivery Efficiency (%) [3]: 4.4% | Apparent Endosomal Escape (γ, %) (HeLa cells [1]): 40 ± 5%

Triton X-100
Calcein dye release from LUVs [2]: 100%

YGRKKRRQRRR [Tat]
Apparent Endosomal Escape (γ, %) (HeLa cells [4]): 23 ± 4 ^b % | Cytosolic Delivery Efficiency (%) [3]: 2.0% and 2.0 ^c % | Total Cellular Uptake (MFI^Rho, %) (HeLa cells [5]): 43 ± 3 ^b % | Cytosolic Entry (MFI^NF, %) (HeLa cells [6]): 9.9 ± 1.7 ^b %

cyclo(FfΦRrRrQ) [CPP 12]
Endosomal escape efficiency, fold relative to cFΦR4 (HeLa cells [1]): 4.0 fold | Apparent Endosomal Escape (γ, %) (HeLa cells [1]): 402 ± 48% | Effect on the cytosolic entry of R9^NF (HeLa cells [7]): minimal effect

cyclo(fΦRrRrQ) [CPP 9]
CPP activity (FITC uptake), fold more active than stereoisomer (HeLa cells [8]): 6 fold | Decrease of total cellular uptake efficiency by energy depletion (HeLa cells [9]; ATP depletion with sodium azide and 2-deoxyglucose): ~ 80% | Reduction of cellular entry at 4 °C (HeLa cells [9]; incubation at 4 °C): ≥ 95% | Endosomal escape efficiency, fold relative to cFΦR4 (HeLa cells [1]): 2.0 fold | Apparent Endosomal Escape (γ, %) (HeLa cells [1]): 202 ± 20% | oral bioavailability [10]: demonstrated oral bioavailability

penetratin
Calcein dye release from LUVs [2]: 23%
